Assay results published in ChEMBL document CHEMBL1126263, “Development of high-affinity 5-HT3 receptor antagonists. 2. Two novel tricyclic benzamides” (J Med Chem, 1992).

What was measured:
Format in all cases: functional
Mustela putorius furo [1] = assay: Antiemetic potency was tested against cisplatin-induced emetic latency period in ferret after oral administration
Procedure, shortened: (§1)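 Ferret cisplatin-emesis model, iv or po pretreatment 30 or 60 min before cisplatin. Emetic latency read-out given as ED100, the dose raising emetic latency 100% over the control period. Based on 3–10 animals per dose, at least three per compound.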

Mustela putorius furo [2] = assay: Antiemetic potency was tested against cisplatin-induced emetic episodes in ferret after oral administration
Procedure, shortened: (§2)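 Ferret cisplatin-emesis model. Drug given iv or po, 30 or 60 min before cisplatin. Emetic episodes counted and ED50 derived from 3–10 animals per dose, at least three per compound. Control emetic episode means were reported.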

Mustela putorius furo [3] = assay: The compound was evaluated for the percentage increase in the emetic latency period to first emetic episode against cisplatin induced emesis in ferret (intravenous administration)
Procedure, shortened: (§3)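 Ferrets receive the test agent iv as a pretreatment before the cisplatin challenge; the table footnotes give 30 min and 60 min pretreatment times. Each dose uses 3–10 animals, with at least three doses per agent.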

Mustela putorius furo [4] = assay: Ratio of number of animals protected to the number of tested against cisplatin-induced emesis in ferret upon intravenous administration; 0/3; procedure, shortened: as §3
Mustela putorius furo [5] = assay: The compound was evaluated for the percentage reduction in the emetic episodes against cisplatin induced emesis in ferret (intravenous administration); procedure, shortened: as §3
Mustela putorius furo [6] = assay: Ratio of number of animals protected to the number of tested against cisplatin-induced emesis in ferret upon intravenous administration; 0/5; procedure, shortened: as §3
Mustela putorius furo [7] = assay: The compound was evaluated for the percentage reduction in the emetic episodes against cisplatin-induced emesis in ferret (intravenous administration); procedure, shortened: as §3
Mustela putorius furo [8] = assay: Antiemetic potency against cisplatin-induced emetic latency period in ferret after intravenous administration; procedure, shortened: as §1
Mustela putorius furo [9] = assay: The compound was evaluated for the percentage increase in the emetic latency period against cisplatin-induced emesis in ferret (oral administration)
Procedure, shortened: (§4)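 Ferrets dosed orally in 0.5% methylcellulose vehicle 60 min before cisplatin and observed for 240 min. Scored for complete protection (protected/tested), mean % reduction in emetic episodes and mean % increase in emetic latency. Non-vomiting animals were assigned 240 min latency. Significance versus vehicle group at p<0.05 or p<0.01.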

Mustela putorius furo [10] = assay: Antiemetic potency against cisplatin-induced emetic episodes in ferret after intravenous administration; procedure, shortened: as §2
Mustela putorius furo [11] = assay: Ratio of number of animals protected to the number of tested against cisplatin-induced emesis in ferret upon intravenous administration; 0/4; procedure, shortened: as §3
Mustela putorius furo [12] = assay: Ratio of number of animals protected to the number of tested against cisplatin-induced emesis in ferret upon intravenous administration; 2/4; procedure, shortened: as §3
Mustela putorius furo [13] = assay: Mean percent increase in emetic episode evaluated by giving RG 12915 (0.003 mg/kg) 60 min prior to cisplatin (orally) in ferret; procedure, shortened: as §4
Mustela putorius furo [14] = assay: Mean percent increase in emetic episode evaluated by giving RG 12915 (0.010 mg/kg) 60 min prior to cisplatin (orally) in ferret; procedure, shortened: as §4
Mustela putorius furo [15] = assay: Compound was evaluated for Percent protected by giving 0.5% methylcellulose 60 min prior to cisplatin (orally) in ferret; procedure, shortened: as §4
Mustela putorius furo [16] = assay: Compound was evaluated for Percent protected by giving RG 12915 (0.003 mg/kg) 60 min prior to cisplatin (orally) in ferret; procedure, shortened: as §4
Mustela putorius furo [17] = assay: Compound was evaluated for Percent protected by giving RG 12915 (0.010 mg/kg) 60 min prior to cisplatin (orally) in ferret; procedure, shortened: as §4
Mustela putorius furo [18] = assay: Compound was evaluated for Percent protected by giving RG 12915 (0.03 mg/kg) 60 min prior to cisplatin (orally) in ferret; procedure, shortened: as §4
Mustela putorius furo [19] = assay: Compound was evaluated for Percent protected by giving RG 12915 (0.1 mg/kg) 60 min prior to cisplatin (orally) in ferret; procedure, shortened: as §4
Mustela putorius furo [20] = assay: Compound was evaluated for Percent protected by giving RG 12915 (1.0 mg/kg) 60 min prior to cisplatin (orally) in ferret; procedure, shortened: as §4
Mustela putorius furo [21] = assay: Mean percent increase in emetic episode evaluated by giving RG 12915 (0.03 mg/kg) 60 min prior to cisplatin (orally) in ferret; procedure, shortened: as §4
Mustela putorius furo [22] = assay: Mean percent increase in emetic episode evaluated by giving RG 12915 (0.1 mg/kg) 60 min prior to cisplatin (orally) in ferret; procedure, shortened: as §4
Mustela putorius furo [23] = assay: Mean percent increase in emetic episode evaluated by giving RG 12915 (1.0 mg/kg) 60 min prior to cisplatin (orally) in ferret; procedure, shortened: as §4
Mustela putorius furo [24] = assay: Ratio of no. of protected and no. of tested evaluated by giving 0.5% methylcellulose 60 min prior to cisplatin (orally) in ferret; 0/22; procedure, shortened: as §4
Mustela putorius furo [25] = assay: Ratio of no. of protected and no. of tested evaluated by giving RG 12915 (0.003 mg/kg) 60 min prior to cisplatin (orally) in ferret; 1/4; procedure, shortened: as §4
Mustela putorius furo [26] = assay: Ratio of no. of protected and no. of tested evaluated by giving RG 12915 (0.010 mg/kg) 60 min prior to cisplatin (orally) in ferret; 5/12; procedure, shortened: as §4
Mustela putorius furo [27] = assay: Ratio of no. of protected and no. of tested evaluated by giving RG 12915 (0.03 mg/kg) 60 min prior to cisplatin (orally) in ferret; 4/4; procedure, shortened: as §4
Mustela putorius furo [28] = assay: Ratio of no. of protected and no. of tested evaluated by giving RG 12915 (0.1 mg/kg) 60 min prior to cisplatin (orally) in ferret; 6/6; procedure, shortened: as §4
Mustela putorius furo [29] = assay: Ratio of no. of protected and no. of tested evaluated by giving RG 12915 (1.0 mg/kg) 60 min prior to cisplatin (orally) in ferret; 7/10; procedure, shortened: as §4
Mustela putorius furo [30] = assay: Mean percent reduction in emetic episode evaluated by giving RG 12915 (0.003 mg/kg) 60 min prior to cisplatin (orally) in ferret; procedure, shortened: as §4
Mustela putorius furo [31] = assay: Mean percent reduction in emetic episode evaluated by giving RG 12915 (0.010 mg/kg) 60 min prior to cisplatin (orally) in ferret; procedure, shortened: as §4
Mustela putorius furo [32] = assay: Mean percent reduction in emetic episode evaluated by giving RG 12915 (0.03 mg/kg) 60 min prior to cisplatin (orally) in ferret; procedure, shortened: as §4
Mustela putorius furo [33] = assay: Mean percent reduction in emetic episode evaluated by giving RG 12915 (0.1 mg/kg) 60 min prior to cisplatin (orally) in ferret; procedure, shortened: as §4
Mustela putorius furo [34] = assay: Mean percent reduction in emetic episode evaluated by giving RG 12915 (1.0 mg/kg) 60 min prior to cisplatin (orally) in ferret; procedure, shortened: as §4
Mustela putorius furo [35] = assay: The compound was evaluated for the percentage increase in the emetic latency period to first emetic episode against cisplatin-induced emesis in ferret (intravenous administration); procedure, shortened: as §3

O=C(N[C@H]1CN2CCC1CC2)c1cc(Cl)cc2c1O[C@H]1CCC[C@H]2C1
ED100 (Mustela putorius furo [1]): >1 mg/kg
ED50 (Mustela putorius furo [2]): > 1 mg/kg

CN1CCCC1CCNC(=O)c1cc(Cl)cc2c1OC1CCCCC21 (stereo not drawn)
Increase (Mustela putorius furo [3]): -0.9%
Ratio (Mustela putorius furo [4]): 0
Reduction (Mustela putorius furo [5]): -38.1%

CCN(CC)CCNC(=O)c1cc(Cl)cc2c1OC1CCCCC21 (stereo not drawn)
Increase (Mustela putorius furo [3]): 6.5%
Ratio (Mustela putorius furo [6]): 0
Reduction (Mustela putorius furo [7]): 2.2%

O=C(N[C@H]1CN2CCC1CC2)c1cc(Cl)cc2c1O[C@H]1CCC[C@@H]2C1
ED100 (Mustela putorius furo [1]): 0.408 mg/kg
ED50 (Mustela putorius furo [2]): 0.085 mg/kg

O=C(NC1CN2CCC1CC2)c1cc(Cl)cc2c1OC1CCCCC21 (stereo not drawn)
ED100 (Mustela putorius furo [8]): 0.011 mg/kg
ED100 (Mustela putorius furo [9]): 0.011 mg/kg
ED50 (Mustela putorius furo [10]): 0.006 mg/kg
ED50 (Mustela putorius furo [2]): 0.005 mg/kg

O=C(NC1CN2CCC1CC2)c1cc(Cl)cc2c1OC1CCCC2C1 (stereo not drawn)
ED100 (Mustela putorius furo [1]): 0.022 mg/kg
ED50 (Mustela putorius furo [2]): 0.079 mg/kg

O=C(NCCc1c[nH]cn1)c1cc(Cl)cc2c1OC1CCCCC21 (stereo not drawn)
Increase (Mustela putorius furo [3]): 27.6%
Ratio (Mustela putorius furo [11]): 0
Reduction (Mustela putorius furo [5]): 44.4%

O=C(NCCN1CCOCC1)c1cc(Cl)cc2c1OC1CCCCC21 (stereo not drawn)
Increase (Mustela putorius furo [3]): 110.9%
Ratio (Mustela putorius furo [12]): 2
Reduction (Mustela putorius furo [5]): 48.9%

O=C(N[C@@H]1CN2CCC1CC2)c1cc(Cl)cc2c1O[C@@H]1CCCC[C@H]21
ED100 (Mustela putorius furo [1]): 0.258 mg/kg
ED50 (Mustela putorius furo [2]): 0.041 mg/kg

O=C(N[C@@H]1CN2CCC1CC2)c1cc(Cl)cc2c1O[C@H]1CCC[C@@H]2C1
ED100 (Mustela putorius furo [8]): 0.006 mg/kg
ED100 (Mustela putorius furo [1]): 0.01 mg/kg
ED50 (Mustela putorius furo [10]): 0.009 mg/kg
ED50 (Mustela putorius furo [2]): 0.007 mg/kg

O=C(N[C@@H]1CN2CCC1CC2)c1cc(Cl)cc2c1O[C@@H]1CCC[C@H]2C1
ED100 (Mustela putorius furo [1]): 0.29 mg/kg
ED50 (Mustela putorius furo [2]): 0.061 mg/kg

O=C(NC1CN2CCC1CC2)c1cc(Cl)cc2c3c(oc12)CCCC3 (stereo not drawn)
ED100 (Mustela putorius furo [1]): 0.272 mg/kg
ED50 (Mustela putorius furo [2]): 0.033 mg/kg

O=C(N[C@H]1CN2CCC1CC2)c1cc(Cl)cc2c1O[C@@H]1CCCC[C@H]21
ED100 (Mustela putorius furo [1]): >3 mg/kg
ED50 (Mustela putorius furo [2]): 0.084 mg/kg

O=C(N[C@H]1CN2CCC1CC2)c1cc(Cl)cc2c1O[C@H]1CCCC[C@@H]21
ED100 (Mustela putorius furo [1]): 0.107 mg/kg
ED50 (Mustela putorius furo [2]): 0.056 mg/kg

O=C(N[C@@H]1CN2CCC1CC2)c1cc(Cl)cc2c1O[C@H]1CCCC[C@@H]21
ED100 (Mustela putorius furo [8]): 0.007 mg/kg
ED100 (Mustela putorius furo [9]): 0.005 mg/kg
ED50 (Mustela putorius furo [10]): 0.004 mg/kg
ED50 (Mustela putorius furo [2]): 0.004 mg/kg
Increase (Mustela putorius furo [13]): 53%
Increase (Mustela putorius furo [14]): 105%
Protected (Mustela putorius furo [15]): 0%
Protected (Mustela putorius furo [16]): 25%
Protected (Mustela putorius furo [17]): 42%
Protected (Mustela putorius furo [18]): 100%
Protected (Mustela putorius furo [19]): 100%
Protected (Mustela putorius furo [20]): 70%
Increase (Mustela putorius furo [21]): 195%
Increase (Mustela putorius furo [22]): 195%
Increase (Mustela putorius furo [23]): 171%
Ratio (Mustela putorius furo [24]): 0
Ratio (Mustela putorius furo [25]): 1
Ratio (Mustela putorius furo [26]): 5
Ratio (Mustela putorius furo [27]): 4
Ratio (Mustela putorius furo [28]): 6
Ratio (Mustela putorius furo [29]): 7
Reduction (Mustela putorius furo [30]): 24%
Reduction (Mustela putorius furo [31]): 57%
Reduction (Mustela putorius furo [32]): 100%
Reduction (Mustela putorius furo [33]): 100%
Reduction (Mustela putorius furo [34]): 90%

Cn1cccc1CCNC(=O)c1cc(Cl)cc2c1OC1CCCCC21 (stereo not drawn)
Increase (Mustela putorius furo [35]): 1%
Ratio (Mustela putorius furo [11]): 0
Reduction (Mustela putorius furo [5]): 51.7%

CN1C2CCCC1CC(NC(=O)c1nn(C)c3ccccc13)C2 (stereo not drawn) [GRANISETRON]
ED100 (Mustela putorius furo [8]): 0.082 mg/kg
ED100 (Mustela putorius furo [1]): 0.117 mg/kg

CCN(CC)CCNC(=O)c1cc(Cl)c(N)cc1OC [METOCLOPRAMIDE]
ED100 (Mustela putorius furo [8]): 2.1 mg/kg
ED100 (Mustela putorius furo [1]): >5 mg/kg

Cc1nccn1CC1CCc2c(c3ccccc3n2C)C1=O (stereo not drawn) [ONDANSETRON]
ED100 (Mustela putorius furo [8]): 0.015 mg/kg
ED100 (Mustela putorius furo [1]): 0.031 mg/kg
ED50 (Mustela putorius furo [10]): 0.008 mg/kg
ED50 (Mustela putorius furo [2]): 0.28 mg/kg
